The sample as a whole holds a higher share of hits than the screen did.
XBP1 UPR activ: adaptive UPR (XBP1) activation; activation, % at 20 µM; CHO-XBP1 luciferase reporter, IRE1-XBP1 UPR activation, luminescence; percent of tunicamycin response, DMSO as zero; 330,000 tested, 0.33% active; AID 463104;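 active means versus positive control, 20 µM dose yields 30% or more activation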;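 further: 100% = tunicamycin at 10 µg/mL and 0% = DMSO only wells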
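Material – CHO cell line with stable XBP1 luciferase reporter · Buffer or medium – F12 plus 10% FBS · Compound – single point, 20 µM final compound, 1% DMSO · Schedule – 16-18 h cell attachment at 37 °C, then 6 h compound exposure · Signal – Steady-Glo luminescence read · Benchmarks – high control tunicamycin 10 µg/mL final, low control DMSO vehicle only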
CHOP UPR activ: apoptotic UPR (CHOP) activation. 330,000 tested, 0.34% active. CHO-CHOP luciferase reporter, luminescence; percent of tunicamycin response over DMSO baseline. activation, % at 10 µM;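 active means at 10 µM dose, activation of 40% or more, normalized to positive control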;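 further: 100% = tunicamycin at 10 µg/mL and 0% = DMSO alone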
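Evaluation: % reporter activation, DMSO baseline versus tunicamycin full activation; System: CHO-CHOP luciferase reporter cell line; Input: 500 cells/well; Incubation: 6 h compound treatment, 37 °C; Measured by: Steady-Glo luciferase luminescence; Dosing: one dose, 10 µM in 0.5% DMSO; Buffer or medium: F12 medium, 10% FBS; Benchmarks: positive tunicamycin 10 µg/mL, negative DMSO alone.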
697 NFkB inh: inhibitors of the PMA/ionomycin-induced NF-kB reporter in 697 B cells; 697 B-cell NF-kB luciferase reporter, 16 h; inhibition, % at 4 µM; 330,000 tested, 0.33% active; AID 435022; in the data active means inhibition above about 35%
Jurkat NFkB inh: lowers PMA/ionomycin-induced NF-kB signal in Jurkat cells. PMA/ionomycin-induced NF-kB luciferase reporter, luminescence. inhibition, % at 4 µM. 330,000 tested, 0.53% active. AID 435003; in the data active means inhibition above about 50%
CHOP inh: CHOP inhibition in unfolded protein response; CHO-K1 CHOP-promoter luciferase, tunicamycin-induced, 15-18 h; inhibition, % at 10 µM; 220,000 tested, 3.8% active;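 active means compounds that reduced the stress-induced luciferase reporter signal by more than about 70% of percent inhibition, limit read from the data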;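 further: 0% = tunicamycin plus vehicle and 100% = wells without tunicamycin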
Jurkat NFkB conf: inhibitors of the PMA/ionomycin-induced NF-kB reporter in Jurkat cells, retest; shares compounds with Jurkat NFkB inh; Jurkat NF-kB luciferase, 16 h; inhibition, % at 4 µM; 2,700 tested, 27% active;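 active means inhibition reaching about 45% at 4 µM in either replicate, limit read from the data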;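 further: plate controls were PMA/ionomycin stimulated DMSO wells for no effect and unstimulated DMSO wells for full effect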
An asterisk follows results filed as active.

`C/C(=N\NC(=O)c1c(Cl)c(C)nn1C)c1ccc(NC(=O)C2CCC2)cc1` gave XBP1 UPR activ -9, CHOP UPR activ 0, 697 NFkB inh 2, Jurkat NFkB inh 62* and Jurkat NFkB conf 17.
Cc1cc(NCCN2CCOCC2)n2ncc(-c3ccccc3)c2n1 was read as XBP1 UPR activ -3, CHOP UPR activ 6, 697 NFkB inh -139, Jurkat NFkB inh -179, CHOP inh -14 and Jurkat NFkB conf -88.
O=C(O)CCn1cc(/C=N/O)c(-c2cccc([N+](=O)[O-])c2)n1 was read as XBP1 UPR activ -6, CHOP UPR activ -1, 697 NFkB inh 3, Jurkat NFkB inh 5 and CHOP inh -7.
Screening COC(=O)c1[nH]c2ccc(F)cc2c1NS(=O)(=O)c1ccc(OC)cc1 returned XBP1 UPR activ -2, CHOP UPR activ -2, 697 NFkB inh -44, Jurkat NFkB inh 66*, CHOP inh -36 and Jurkat NFkB conf 47*.
CC(C)(C)NC(=O)c1nc2ccccc2s1 was read as XBP1 UPR activ 0, CHOP UPR activ 0, 697 NFkB inh 7, Jurkat NFkB inh -8 and CHOP inh 1.
CCOc1ccc(C)cc1S(=O)(=O)n1cnc2ccccc21 was read as XBP1 UPR activ -3, CHOP UPR activ -1, 697 NFkB inh -53, Jurkat NFkB inh 54* and Jurkat NFkB conf 15.
CCOC(=O)c1[nH]c(C)c(/C(O)=C2\C(=O)C(=O)N(CCCN3CCOCC3)C2c2cccs2)c1C (centres undefined) was read as XBP1 UPR activ -6, CHOP UPR activ 0, 697 NFkB inh -25, Jurkat NFkB inh 55*, CHOP inh 14 and Jurkat NFkB conf 12.
`C/C(=N\NC(=O)CCC(=O)O)c1c(-c2ccccc2)c2cc(Br)ccc2[nH]c1=O` gave XBP1 UPR activ -1, CHOP UPR activ 0, 697 NFkB inh -1, Jurkat NFkB inh 1 and CHOP inh 6.
For O=C(N/N=C\c1cccc(Cl)c1)c1n[nH]c2c1CCCC2 the results were XBP1 UPR activ 5, CHOP UPR activ 5, 697 NFkB inh -192, Jurkat NFkB inh -152, CHOP inh -18 and Jurkat NFkB conf -63.
COc1ccc(CCNc2cc(N3CCN(C(=O)c4ccc(C)cc4)CC3)ccc2[N+](=O)[O-])cc1OC was read as XBP1 UPR activ 5, CHOP UPR activ 1, 697 NFkB inh 7, Jurkat NFkB inh 75*, CHOP inh 79* and Jurkat NFkB conf 67*.
O=C1C(c2cc(=O)c3ccccc3[nH]2)=C(O)c2ccccc21 was read as XBP1 UPR activ -1, CHOP UPR activ -1, 697 NFkB inh -115, Jurkat NFkB inh -53 and CHOP inh 4.
For O=S1(=O)N=C(Nc2ccc(N3CCOCC3)cc2)c2ccccc21 the results were XBP1 UPR activ 1, CHOP UPR activ 3, 697 NFkB inh 18, Jurkat NFkB inh -6 and CHOP inh 3.
For O=C(Nc1ccccc1)c1ccc2ccccc2n1 the results were XBP1 UPR activ 0, CHOP UPR activ 3, 697 NFkB inh -22, Jurkat NFkB inh -168, CHOP inh -19 and Jurkat NFkB conf -92.
For COc1cccc(OC)c1OCCCCn1cnc2ccccc2c1=O the results were XBP1 UPR activ 2, CHOP UPR activ -1, 697 NFkB inh -9, Jurkat NFkB inh 0 and CHOP inh 8.
For Cc1ccc(C2=Nc3ccccc3N=C(C(Cl)Cl)C2)cc1 the results were XBP1 UPR activ -6, CHOP UPR activ -4, 697 NFkB inh -149, Jurkat NFkB inh -162, CHOP inh 84* and Jurkat NFkB conf -91.
For CCOC(=O)c1c(-c2ccccc2)csc1NC(=O)CCN1CCOCC1 the results were XBP1 UPR activ 2, CHOP UPR activ -1, 697 NFkB inh -13, Jurkat NFkB inh 1 and CHOP inh -4.
For COc1ccc(F)cc1CSc1nnnn1-c1ccc(O)cc1 the results were XBP1 UPR activ -3, CHOP UPR activ 0, 697 NFkB inh -11 and Jurkat NFkB inh 15.
CC/C(=N\NC(=O)C1CC1)c1cccc(Cl)c1 was read as XBP1 UPR activ -2, CHOP UPR activ 0, 697 NFkB inh 19, Jurkat NFkB inh -3 and CHOP inh 19.
For Cc1cc2nnc(SCC(=O)NCc3ccco3)n2c2ccccc12 the results were XBP1 UPR activ 0, CHOP UPR activ 1, 697 NFkB inh -20, Jurkat NFkB inh 58* and Jurkat NFkB conf 11.
For S=C(NCC1CCCO1)N1CCN(c2nc(-c3ccccc3)cs2)CC1 (centres undefined) the results were XBP1 UPR activ -2, CHOP UPR activ -1, 697 NFkB inh -38, Jurkat NFkB inh -2 and CHOP inh 38.
Screening Cc1cc(OCCN2CCN(S(=O)(=O)c3ccccc3F)CC2)ccc1C(C)C returned XBP1 UPR activ -2, CHOP UPR activ -3, 697 NFkB inh 5 and Jurkat NFkB inh -10.
Cc1ccc(C(C)(C)C)cc1S(=O)(=O)Nc1cccc(C(=O)N2CCN(c3ccccn3)CC2)c1 was read as XBP1 UPR activ 0, CHOP UPR activ -1, 697 NFkB inh -11 and Jurkat NFkB inh 13.
Screening O=c1[nH]c(SCc2ccccc2[N+](=O)[O-])nc2nc[nH]c12 returned XBP1 UPR activ 1, CHOP UPR activ 1, 697 NFkB inh -14, Jurkat NFkB inh -55 and CHOP inh 17.
Screening Cc1ccc(-n2c(SCC(=O)Nc3nccs3)nc3c(c2=O)SCC3)cc1 returned XBP1 UPR activ 9, CHOP UPR activ 2, 697 NFkB inh 1, Jurkat NFkB inh 7 and CHOP inh 24.
Screening CCOc1cc(S(=O)(=O)NCc2ccc(OC)cc2)c(OCC)cc1-n1cnnn1 returned XBP1 UPR activ -2, CHOP UPR activ -1, 697 NFkB inh -27, Jurkat NFkB inh 57*, CHOP inh -26 and Jurkat NFkB conf 12.
`CC(C)(C)c1ccc(C(=O)Nc2ccc(Oc3cccnc3)nc2)cc1` gave XBP1 UPR activ -1, CHOP UPR activ 1, 697 NFkB inh -38, Jurkat NFkB inh 52*, CHOP inh 22 and Jurkat NFkB conf 48.
Screening Cc1cccc(N2CCN(C(=O)c3ccc(S(=O)(=O)N(C)c4ccccc4)cc3)CC2)c1C returned XBP1 UPR activ 7, CHOP UPR activ -1, 697 NFkB inh -39, Jurkat NFkB inh 58* and Jurkat NFkB conf 40.
`Cc1ccnc(SCC(=O)NC2CCCCCC2)n1` gave XBP1 UPR activ 8, CHOP UPR activ 4, 697 NFkB inh 1 and Jurkat NFkB inh 19.
C(=N\Nc1ccccn1)/c1ccc2c(c1)OCCO2 was read as XBP1 UPR activ -5, CHOP UPR activ 3, 697 NFkB inh -213, Jurkat NFkB inh -172, CHOP inh -11 and Jurkat NFkB conf -106.
CCOC(=O)c1sc(NC(=O)c2cccs2)cc1C was read as XBP1 UPR activ 2, CHOP UPR activ 4, 697 NFkB inh -201, Jurkat NFkB inh -152, CHOP inh 2 and Jurkat NFkB conf -104.
`CC1CCN(c2nc(-c3ccncc3)nc3ccccc23)CC1` gave XBP1 UPR activ 3, CHOP UPR activ 0, 697 NFkB inh -19, Jurkat NFkB inh 11 and CHOP inh 13.

Screening data as filed in PubChem BioAssay.
